The source of these data is publication PMC4097008 (Molecular immunology, 2014).

The target in assay [1] is T1, Bla g 4 (Blattella germanica, UniProt P54962). The experiment in a line: isothermal titration calorimetry. It is filed as binding. In short, it runs like this:
(§1)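 Bla g 4 binding enthalpy was recorded by ITC at 25°C in 20 mM phosphate buffer, pH 8.0, with 100 μM protein and test amine titrant at 1 mM initial concentration. Supporting 1H-15N HSQC titrations used 0.2 mM 15N-labelled Bla g 4 (M9, 15N ammonium chloride) in 20 mM acetate, pH 4.5, 10% D2O, at 308 K and 800 MHz. Protein:ligand molar ratios were 1:0, 1:0.5, 1:1 and 1:2.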

For assay [2], the target named is T1, Bla g 4. As to the kind of experiment: isothermal titration calorimetry. The format is binding. In short, it runs like this: as §1
This is another data set of the same source.

pKd: −log10 of the molar value. Like-named read-outs stand apart in the source and are kept apart here.

T1 sequence (P54962 7-182): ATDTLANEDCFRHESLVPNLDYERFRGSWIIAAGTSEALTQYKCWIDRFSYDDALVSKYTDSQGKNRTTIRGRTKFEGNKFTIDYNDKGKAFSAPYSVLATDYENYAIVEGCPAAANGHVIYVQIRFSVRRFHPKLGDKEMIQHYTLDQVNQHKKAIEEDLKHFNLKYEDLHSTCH

For the compound `NCCc1ccc(O)cc1` [tyramine], the pKd at Bla g 4 [1] was 7.35.
Consider `NC[C@H](O)c1ccc(O)cc1` [octopamine], for which the pKd on Bla g 4 [2] was 6.73.
